# FN deposition inh: inhibitors of fibronectin matrix deposition, primary screen, AH1F cells, Alexa488-fibronectin fluorescence, plate reader | AH1F fibroblasts, overnight | AID 743247, 2014 | 0.086% of 350,000 active | inhibition, % at 12.6 µM;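 active means mean inhibition across replicates of 30% or more, regardless of how many single replicates reach that level; inconclusive means mean under 30% yet at least half of replicates reach 30%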;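 further: positive control wells lacked labelled fibronectin entirely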
#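 material = AH1F fibroblast monolayer depositing Alexa488-labelled fibronectin into matrix | amount = 10000 AH1F cells/well | buffer or medium = DMEM plus 2% serum, read in PBS | incubation = 1 h cell adhesion before compound, then overnight fibronectin incubation | detection = fluorescence at 485 nm excitation, 525 nm emission | evaluation = percent inhibition as loss of matrix-bound fibronectin fluorescence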
# PfHsp90 set2: growth inhibition of PfHsp90-expressing yeast, primary screen, antimalarial PfHsp90 inhibitor project, S. cerevisiae, BacTiter-Glo luminescence, single point, set 2. BacTiter-Glo ATP, 48 h; yeast lacking PDR1 and PDR3 efflux regulators. inhibition, % at 9.4 µM. 0.32% of 310,000 active;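 active means every replicate shows inhibition above about 80%, whatever the replicate mean, limit read from the data; inconclusive means mean inhibition reaches the set limit but some replicate falls short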;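 further: 0% = DMSO neutral controls and 100% = 20 µM radicicol positive controls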
# PglD inh: C. jejuni PglD acetyltransferase inhibitors, primary screen, biochemical, DTNB colorimetric, single point; UDP-N-acetylbacillosamine N-acetyltransferase PglD (Campylobacter jejuni); purified PglD enzyme, DTNB colorimetric CoA detection; inhibition, % at 12.5 µM; 0.098% of 360,000 active; AID 602405, 2012; in the data active means inhibition above about 16%, passing the limit was not always enough; inconclusive means no clear call, values can overlap the other calls
# Rtt109 HAT inh: inhibitors of C. albicans Rtt109/Vps75 HAT, primary screen, biochemical, ThioGlo CoA-SH fluorescence, plate reader | Histone acetyltransferase RTT109 (Candida albicans (strain SC5314 / ATCC MYA-2876)), … | purified Rtt109/Vps75, 4 h | inhibition, % at 34.9 µM | 0.16% of 330,000 active | AID 540336, 2011;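 active means inhibition of at least 50% in every replicate; inconclusive means best replicate reaches 50% inhibition but some replicates fall short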
# Target sequence (Q5AAJ8 whole entry, looked up): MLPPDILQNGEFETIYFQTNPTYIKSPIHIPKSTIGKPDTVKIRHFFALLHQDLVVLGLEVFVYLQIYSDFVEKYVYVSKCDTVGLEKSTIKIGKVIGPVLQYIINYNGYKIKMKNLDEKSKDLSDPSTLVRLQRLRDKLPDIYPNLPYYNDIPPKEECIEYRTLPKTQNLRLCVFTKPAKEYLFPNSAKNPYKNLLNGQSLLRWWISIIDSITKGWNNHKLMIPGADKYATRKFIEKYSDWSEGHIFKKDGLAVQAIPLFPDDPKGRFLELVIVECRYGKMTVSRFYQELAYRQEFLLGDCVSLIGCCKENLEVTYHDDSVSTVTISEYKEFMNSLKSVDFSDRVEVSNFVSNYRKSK
# CSC inhib: cancer stem cell viability inhibitors, primary screen, luminescence. cancer stem cell-like cells viability. inhibition, % at 7.5 µM. 1.1% of 300,000 active. AID 2717, 2010; in the data active means inhibition above about 75%; inconclusive means no clear call, values can overlap the other calls; tested in HMLE shEcad cells
# SKKanGAS inh: S. pyogenes SKKanGAS growth inhibitors in kanamycin, primary screen, streptokinase expression inhibitor project, SKKanGAS strain, BacTiter-Glo luminescence. 6 h. inhibition, % at 7.5 µM. 1.3% of 300,000 active. AID 1662, 2009;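 active means mean replicate score, as percent of positive control median, at least 50; inconclusive means mean below 50 but one replicate at or above 50; inactive means mean and every replicate below 50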;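 further: strain carries kanamycin resistance gene driven by streptokinase promoter and grows in 40 µg/ml kanamycin; loss of luminescence reflects streptokinase promoter inhibition or plain growth inhibition; 0% = median of DMSO wells and 100% = positive control at its reference dose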
# * marks the source's active call; other numbers are inactive results; ? = inconclusive; · = no result shown; ! = not active in a repeat. An excerpt weighted towards active compounds, which were near 1.7% of everything screened.
SMILES,FN deposition inh,PfHsp90 set2,PglD inh,Rtt109 HAT inh,CSC inhib,SKKanGAS inh
CCOc1ccc(NC(=O)CC2C(=O)N(C)C(=S)N2CCCc2ccccc2)cc1 (centres undefined),3,4,-5,-3,24,2
Oc1c(C(c2cccs2)N2CCN(c3ccccc3)CC2)ccc2cccnc12 (centres undefined),·,·,·,·,88*,·
COc1ccc(C(=O)NC(=S)N(C)C2CCCCC2)cc1Br,·,-45,7,-4,21,73*
CCCN(C)C[C@H]1Oc2ncc(C#CC3CC3)cc2C(=O)N([C@H](C)CO)C[C@@H]1C,6,·,·,·,·,·
C[C@@H]1CN([C@@H](C)CO)C(=O)Cc2cc(NC(=O)Nc3cccc4ccccc34)ccc2O[C@H]1CN(C)C(=O)NC1CCCCC1,·,·,3,·,·,·
CC(=O)OCC1=C(C(=O)O)N2C(=O)[C@@H](NC(=O)Cc3cccs3)[C@H]2SC1,·,-18,-1,4,-15,103*
C[C@@H]1CCC(=O)N(CC[C@H](Sc2ccc(Br)cc2)c2ccccc2)CC1,3,10,4,4,97*,·
O=C(NC(=S)Nc1cccc(Cl)c1N1CCCCC1)c1cccs1,·,-11,·,-8,99*,60*
COCCNC(=O)C[C@H]1C[C@H]2c3cc(NC(=O)C4CCOCC4)ccc3O[C@H]2[C@@H](CO)O1,3,·,·,·,·,·
O=C(Nc1ccc(-c2csc(Nc3cccc(C(F)(F)F)c3)n2)cc1)c1cc([N+](=O)[O-])cc(C(F)(F)F)c1,6,3,-5,2,88*,53*
CCC1=NN(C(=O)c2ccc(Cl)cc2)C(O)(c2ccccc2)C1 (centres undefined),-6,-10,4,-2,63,15
N#C/C(=N\Nc1cccc([N+](=O)[O-])c1)C(=O)c1ccc(Br)cc1,-4,-1,-11,2,102*,30
CC(C)NC(=O)Nc1ccc2c(c1)C(=O)N([C@H](C)CO)C[C@H](C)[C@@H](CN(C)C(=O)c1ccncc1)OCCCC[C@H](C)O2,5,·,2,·,·,·
O=C(CN1CCCCC1)n1c2ccccc2c2ccccc21,-25,3,1,56*,-16,3
Cc1noc(C)c1NC(=O)Nc1ccc2c(c1)C(=O)N([C@H](C)CO)C[C@H](C)[C@H](CN(C)C(=O)Nc1ccc3c(c1)OCO3)O2,·,·,-3,·,·,·
COc1ccc(CNC(=O)Cc2csc(NC(=O)Nc3ccccc3OC)n2)cc1,-2,-8,7,19,·,55*
CCCCCCCCCCOC(=O)Cn1c(COc2ccc(OC)cc2)[n+](C)c2ccccc21,·,108*!,-6,84*!,103*!,13
Cc1cc(C)n(-c2nc(Nc3ccccc3C(F)(F)F)nc(-n3nc(C)cc3C)n2)n1,·,-14,·,-6,59,135*
COc1c(CC=C(C)C)c(O)cc2oc(=O)c3c4ccc(O)cc4oc3c12,·,·,6,·,-2,13
COc1ccc(Cl)cc1C(=O)NNC(=O)c1cccc([N+](=O)[O-])c1,-6,12,·,-11,-7,6
CCN(CC)Cc1c(O)ccc2c1O/C(=C\C=C\c1ccccc1)C2=O,9,-82,-12,-24,109*,-7
O=C(Oc1cccc(Nc2ncnc3ccccc23)c1)c1ccccc1Cl,3,-26,1,-2,0,61*
O=c1[nH]c(Sc2ccc([N+](=O)[O-])cc2[N+](=O)[O-])nc2ccccc12,-2,37,8,13,61,8
CC(=O)O[C@@H]1[C@H](Oc2c(O)c(C)c3c4c2[C@H](C)CC[C@H]4[C@H](C)C[C@@H]3C=C(C)C)O[C@@H](C)[C@@H](O)[C@H]1O,·,·,-4,·,·,·
CC(C)S(=O)(=O)c1csc(NC(=O)Nc2cc(Cl)ccc2Cl)c1Cl,-2,14,·,3,66,58*
SMILES,FN deposition inh,PfHsp90 set2,PglD inh,Rtt109 HAT inh,CSC inhib,SKKanGAS inh
CCN1/C(=C/c2ccc3cccc(C)c3[n+]2CC)Sc2ccccc21,5,-15,-9,34,35,52*
C/C(=N\N=C(/N)SC1CC(=O)N(c2ccc(Cl)c(Cl)c2)C1=O)c1cccs1 (centres undefined),·,3,5,16,79*,98*
O=C(CSc1ccccn1)N/N=C/c1cc([N+](=O)[O-])ccc1O,-5,4,·,14,6,115*
C[C@H]1CN([C@@H](C)CO)S(=O)(=O)c2ccc(-c3ccc(F)cc3)cc2O[C@@H]1CN(C)C(=O)C1CCCCC1,-28,·,-6,·,·,·
NC(=O)C1CCN(C2=C(Cl)C(=O)c3ccccc3C2=O)CC1,·,34,2,-6,85*,-8
CN1c2ccc(-c3ccc(F)cc3)cc2[C@@H]2[C@@H](CCN2C(=O)CC2CC2)[C@H]1CO,-4,·,·,·,·,·
C=CCOC(=O)C1=C(C)Nc2nc3ccccc3n2C1c1ccncc1 (centres undefined),2,·,·,4,6,-1
C[C@@H]1CN([C@H](C)CO)C(=O)c2cc(NC(=O)c3ccncc3)ccc2O[C@@H](C)CCCCO[C@H]1CN(C)Cc1ccncc1,-9,·,·,·,·,·
CN(C)CCCNc1ccc(-c2cc(Nc3cccc(Cl)c3)ncn2)cn1,11,-10,-2,20,81*,-3
CC(C)C(=O)Nc1ccc2c(c1)C(=O)N(C)[C@@H]1CC[C@H](CC(=O)N[C@@H](C)c3ccccc3)O[C@H]1CO2,-8,·,-2,·,·,·
Cc1ccc2nc(N/N=C/c3ccccc3F)nc(-c3ccccc3)c2c1,8,-58,-5,-3,2,106*
Cc1cc(SCC(=O)N/N=C/c2ccc(O)cc2O)c(C)cc1Br,0,19,-2,-4,96*,79*
CCOc1ccc(NC(=O)c2ccc(CNc3c(NC4CCCCC4)c(=O)c3=O)cc2)cc1,33*,-23,-1,12,·,-5
Cc1ccc2nc(N/C(=N/S(=O)(=O)c3ccc(F)cc3)c3ccccc3)sc2c1,-7,14,0,0,21,51*
COc1cc(Cl)cc(/C=C/c2ccc3cccc(O)c3n2)c1OC,-2,10,-7,-3,46,87*
N=C1/C(=C\c2ccc(-c3cc(Cl)cc(Cl)c3)o2)C(=O)N=C2SC=C(c3ccccc3)N12,6,-19,-9,-4,33,6
O=[N+]([O-])c1ccc(/C=[N+](\[O-])CCO)o1,4,9,7,-2,3,84*
O=C(NNC(=S)NC(=O)c1ccccc1[N+](=O)[O-])c1ccccc1[N+](=O)[O-],·,6,-1,2,·,-2
COc1ccc(-c2csc(CCn3nc(C)cc3C)n2)cc1OC,37*,2,0,3,-2,-3
